Bioassay records from PubChem.
An excerpt weighted towards active compounds, which were near 2.6% of everything screened.
Platelet DG rel: inhibitors of platelet dense granule secretion, primary screen, cell-based, MLPCN, human platelets; hit rate 0.22% among 300,000; human platelet-rich plasma, SFLLRN dense granule ATP release, luminescence; inhibition, %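 (compounds screened at 7.5 µM in platelet-rich plasma)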;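 active means mean replicate score, as percent of positive control, at or above 50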
SENP6 block: SENP6 protease inhibitors, primary screen, biochemical, luminescence, uHTS. Recombinant SENP6 catalytic domain, aminoluciferin luminescence. hit rate 1.8% among 330,000. Sentrin-specific protease 6 (Homo sapiens), Q9GZR1. inhibition, % at 10 µM;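 active means inhibition above about 50% at the single tested dose, limit read from the data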;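 further: plate controls were DMSO wells with enzyme for no effect and DMSO wells lacking enzyme for full effect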
SENP8 block-1: human SENP8 protease inhibitors, primary screen, biochemical, fluorescence, Nedd8 protein substrate, uHTS; recombinant SENP8; inhibition, % at 20 µM; hit rate 0.64% among 360,000; Sentrin-specific protease 8 (Homo sapiens), Q96LD8; in the data active means inhibition mostly above about 40%, no sharp cut-off; inactive means mostly below about 27%
SENP7 inh: SENP7 protease inhibitors, primary screen, biochemical, luminescence, uHTS; recombinant SENP7, Z-RLRGG-aminoluciferin luminescence, 40 min; inhibition, % at 5 µM; hit rate 1.5% among 330,000;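 active means inhibition above about 50% at the single test dose, limit read from the data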;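 further: plate controls were DMSO with enzyme for no effect and no enzyme buffer wells for full effect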
Target sequence (Q9BQF6 706-1050 limits assumed): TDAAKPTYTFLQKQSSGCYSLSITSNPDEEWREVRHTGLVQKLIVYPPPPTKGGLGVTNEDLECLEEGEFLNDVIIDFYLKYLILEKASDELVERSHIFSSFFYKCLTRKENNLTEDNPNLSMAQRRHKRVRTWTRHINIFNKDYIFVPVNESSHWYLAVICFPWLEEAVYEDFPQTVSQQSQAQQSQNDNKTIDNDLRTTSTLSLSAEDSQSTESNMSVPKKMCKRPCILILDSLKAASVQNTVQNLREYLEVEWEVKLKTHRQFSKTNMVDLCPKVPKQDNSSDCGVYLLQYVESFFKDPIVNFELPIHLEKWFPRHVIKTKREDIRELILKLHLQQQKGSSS
SENP1 inh: human SENP1 catalytic domain inhibitors, primary screen, biochemical, FRET, uHTS; Sentrin-specific protease 1 (Homo sapiens), Q9P0U3; recombinant SENP1 catalytic domain, CyPet-SUMO1-YPet FRET cleavage; inhibition, % at 10 µM; hit rate 0.21% among 360,000; AID 624204, 2012;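 active means inhibition at least 30% at 10 µM, raw YFP signal under a set limit, fluorescence ratio 0.5 to 1.5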;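 further: 0% = enzyme with DMSO and 100% = no enzyme wells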
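Assay system: hSENP1 catalytic domain, recombinant. Amount: SENP1 enzyme, 20 pM final. Schedule: 50 min reaction, RT, dark. Technique: FRET, CFP and YFP emission. Control set: no-enzyme wells low, DMSO-plus-enzyme wells high control.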
SENP8 block-2: SENP8 protease inhibitors, primary screen, biochemical, luminescence. Sentrin-specific protease 8 (Homo sapiens), Q96LD8. inhibition, % at 10 µM. AID 2540, 2010. hit rate 1.2% among 330,000. purified SENP8, Z-RLRGG-aminoluciferin cleavage; in the data active means inhibition above about 50%
SENP8 confirm: SENP8 protease inhibitors, retest, confirmation, biochemical, luminescence, single concentration. Recombinant SENP8, Z-RLRGG-aminoluciferin luminescence, 60 min. inhibition, % at 12.5 µM. shares compounds with SENP7 inh. hit rate 40% among 6,200;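 active means mean inhibition across replicates above about 50%, limit read from the data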
SENP6 confirm: SENP6 protease inhibitors, confirmation, biochemical, luminescence, single concentration; shares compounds with SENP7 inh; recombinant SENP6, Z-RLRGG-aminoluciferin luminescence; inhibition, % at 12.5 µM; hit rate 58% among 6,200; AID 488915, 2010
SENP7 conf: SENP7 protease inhibitors, retest, confirmation, biochemical, luminescence, single concentration. shares compounds with SENP7 inh. inhibition, % at 12.5 µM. recombinant SENP7, Z-RLRGG-aminoluciferin luminescence, 40 min. hit rate 69% among 6,200
Casp3 SENP sel: caspase-3 protease inhibitors, confirmation, selectivity assay for SENP inhibitor project, biochemical, single concentration | purified caspase-3, Z-DEVD-aminoluciferin luminescence, 60 min | AID 488918, 2010 | hit rate 60% among 6,200 | shares compounds with SENP7 inh | inhibition, % at 12.5 µM;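 active means mean inhibition above about 50%, limit read from the data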;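 further: plate controls were enzyme with DMSO for no effect and wells without caspase-3 for full effect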
Target sequence (P42574 28-227 limits assumed): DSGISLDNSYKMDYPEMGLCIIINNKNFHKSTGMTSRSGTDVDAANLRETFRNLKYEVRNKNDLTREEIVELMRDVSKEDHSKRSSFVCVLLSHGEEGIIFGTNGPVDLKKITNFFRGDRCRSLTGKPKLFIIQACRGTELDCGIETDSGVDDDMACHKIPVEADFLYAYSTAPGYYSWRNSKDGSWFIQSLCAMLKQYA
SENP luc ctr: counter-screen for SENP inhibitors: luminescence interference; inhibition, % at 12.5 µM; shares compounds with SENP7 inh; hit rate 39% among 6,200; Pre-incubated SENP8/Z-RLRGG-aminoluciferin, luciferase luminescence interference;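 active means mean inhibition above about 50% when retested at one dose, limit read from the data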;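 further: plate controls were DMSO wells with completed reaction for no effect and substrate without enzyme for full effect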
Numbers without * were called inactive.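 How the source made its calls, unless noted: active means mean inhibition above about 50% in the one-dose retest (limit read from the data); inactive means the rest.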

How did S=C(c1ccc2c(c1)OCO2)N1CCN(c2cccc(Cl)c2)CC1 do in these assays?
SENP8 block-1: 10.9; SENP1 inh: -0.3

How did Cc1ccc2ccc(C3C(=O)c4ccccc4C3=O)nc2c1 do in these assays?
Platelet DG rel: -0.5; SENP6 block: 53.3*; SENP8 block-1: 27.7; SENP7 inh: -4.9; SENP1 inh: 14.9; SENP8 block-2: 52.3*; SENP8 confirm: 36.7; SENP6 confirm: 38.3; SENP7 conf: 34.3; Casp3 SENP sel: 58.1*; SENP luc ctr: 4.2

Results for NC(=O)c1ccccc1NC(=O)c1ccc2c(c1)OCO2 ?
Platelet DG rel: 20.2; SENP6 block: 69.8*; SENP8 block-1: -11.3; SENP7 inh: 70.4*; SENP1 inh: -1.6; SENP8 block-2: 56.6*; SENP8 confirm: -21.8; SENP6 confirm: 52.3*; SENP7 conf: 88.0*; Casp3 SENP sel: 81.0*; SENP luc ctr: 39.2

What do the screens show for `CCCc1ccc(OC(=O)c2ccc(O)cc2Cl)cc1`?
Platelet DG rel: 0.1; SENP6 block: 61.2*; SENP8 block-1: 11.4; SENP7 inh: 46.2; SENP1 inh: 2.1; SENP8 block-2: 65.5*; SENP8 confirm: 57.5*; SENP6 confirm: 72.7*; SENP7 conf: 89.6*; Casp3 SENP sel: 22.8; SENP luc ctr: 30.7

Results for CN(CC(=O)Nc1ccccc1C(=O)NC1CC1)Cc1cccs1 ?
SENP6 block: -9.4; SENP8 block-1: 1.2; SENP7 inh: -4.2; SENP1 inh: 1.0; SENP8 block-2: 0.3

How did COc1ccc2oc(C(=O)N3CCc4ccccc43)c(C)c2c1 do in these assays?
Platelet DG rel: 25.8; SENP6 block: 95.8*; SENP8 block-1: 3.3; SENP7 inh: 99.9*; SENP1 inh: -7.7; SENP8 block-2: 95.7*; SENP8 confirm: 71.7*; SENP6 confirm: 88.2*; SENP7 conf: 95.7*; Casp3 SENP sel: 84.9*; SENP luc ctr: 17.3

What do the screens show for `CSCCC(NS(=O)(=O)c1ccccc1F)C(=O)Nc1ccncc1` (stereo unspecified)?
SENP6 block: -3.6; SENP8 block-1: 4.8; SENP7 inh: 2.3; SENP1 inh: -7.7; SENP8 block-2: 7.8

Results for Fc1ccc(Nc2nc(-c3cccnc3)cs2)cc1 ?
Platelet DG rel: 1.6; SENP6 block: 24.7; SENP8 block-1: 0.6; SENP7 inh: 34.1; SENP1 inh: 2.3; SENP8 block-2: 2.0

What do the screens show for `COc1ccc(/C=N/Nc2nc(=O)[nH]nc2C)cc1[N+](=O)[O-]`?
Platelet DG rel: 7.5; SENP6 block: 22.6; SENP8 block-1: 22.6; SENP7 inh: 15.7; SENP1 inh: 1.9; SENP8 block-2: -10.9

Results for O=C(CSCc1c(F)cccc1Cl)NCc1ccco1 ?
Platelet DG rel: 3.8; SENP6 block: -2.7; SENP8 block-1: 14.3; SENP7 inh: 7.3; SENP1 inh: -0.6; SENP8 block-2: 0.2

Results for C(=N\Nc1nc2ccccc2[nH]1)/c1cccs1 ?
SENP6 block: 85.7*; SENP8 block-1: -24.0; SENP7 inh: 61.6*; SENP1 inh: -1.0; SENP8 block-2: 59.2*; SENP8 confirm: 57.1*; SENP6 confirm: 53.6*; SENP7 conf: 66.9*; Casp3 SENP sel: 51.9*; SENP luc ctr: 64.8*

What do the screens show for `O=c1c(-c2ccc(F)cc2)coc2c3c(ccc12)OCCO3`?
Platelet DG rel: -0.5; SENP6 block: -11.7; SENP8 block-1: 6.7; SENP7 inh: 76.0*; SENP1 inh: 0.5; SENP8 block-2: -3.6; SENP8 confirm: 12.2; SENP6 confirm: 7.7; SENP7 conf: 13.1; Casp3 SENP sel: 16.3; SENP luc ctr: 5.6

Results for Cn1c(NCCc2ccncc2)nc2cc(-c3ccsc3)sc2c1=O ?
SENP8 block-1: -65.1; SENP1 inh: 2.1

What do the screens show for `O=C(O)CCN1C(=O)/C(=C\c2cccc(OCc3ccccc3)c2)SC1=S`?
Platelet DG rel: 3.5; SENP6 block: 95.6*; SENP8 block-1: 12.5; SENP7 inh: 36.6; SENP1 inh: 0.8; SENP8 block-2: 96.4*; SENP8 confirm: 4.1; SENP6 confirm: 6.4; SENP7 conf: 0.5; Casp3 SENP sel: -2.0; SENP luc ctr: 3.5

What do the screens show for `Clc1ccccc1-c1nc(-c2ccc(Br)o2)no1`?
Platelet DG rel: 1.7; SENP6 block: 86.3*; SENP8 block-1: 2.8; SENP7 inh: 82.5*; SENP1 inh: -1.3; SENP8 block-2: 83.1*; SENP8 confirm: -2.7; SENP6 confirm: 84.8*; SENP7 conf: 96.6*; Casp3 SENP sel: 68.4*; SENP luc ctr: 73.4*

How did O=C(CCNC(=O)c1ccc(Cl)cc1)NCc1ccco1 do in these assays?
SENP6 block: -6.8; SENP8 block-1: 3.6; SENP7 inh: -0.5; SENP1 inh: 1.6; SENP8 block-2: 6.6

How did CC1=NN(c2cccc([N+](=O)[O-])c2)C(=O)C1 do in these assays?
Platelet DG rel: -7.5; SENP6 block: 24.3; SENP8 block-1: 21.2; SENP7 inh: 17.1; SENP1 inh: 1.9; SENP8 block-2: 3.1

What do the screens show for `CC(=O)Nc1cccc(-c2csc(Nc3ccccn3)n2)c1`?
Platelet DG rel: -3.2; SENP6 block: 83.9*; SENP8 block-1: 4.2; SENP7 inh: 92.0*; SENP1 inh: 3.4; SENP8 block-2: 78.8*; SENP8 confirm: 88.1*; SENP6 confirm: 86.8*; SENP7 conf: 98.3*; Casp3 SENP sel: 68.0*; SENP luc ctr: 87.6*
